{"data": "Assay results from different studies", "target": "Serine/threonine-protein kinase PLK4 (PLK4, Homo sapiens, UniProt O00444)", "Residues used in one study (O00444 1-970)": "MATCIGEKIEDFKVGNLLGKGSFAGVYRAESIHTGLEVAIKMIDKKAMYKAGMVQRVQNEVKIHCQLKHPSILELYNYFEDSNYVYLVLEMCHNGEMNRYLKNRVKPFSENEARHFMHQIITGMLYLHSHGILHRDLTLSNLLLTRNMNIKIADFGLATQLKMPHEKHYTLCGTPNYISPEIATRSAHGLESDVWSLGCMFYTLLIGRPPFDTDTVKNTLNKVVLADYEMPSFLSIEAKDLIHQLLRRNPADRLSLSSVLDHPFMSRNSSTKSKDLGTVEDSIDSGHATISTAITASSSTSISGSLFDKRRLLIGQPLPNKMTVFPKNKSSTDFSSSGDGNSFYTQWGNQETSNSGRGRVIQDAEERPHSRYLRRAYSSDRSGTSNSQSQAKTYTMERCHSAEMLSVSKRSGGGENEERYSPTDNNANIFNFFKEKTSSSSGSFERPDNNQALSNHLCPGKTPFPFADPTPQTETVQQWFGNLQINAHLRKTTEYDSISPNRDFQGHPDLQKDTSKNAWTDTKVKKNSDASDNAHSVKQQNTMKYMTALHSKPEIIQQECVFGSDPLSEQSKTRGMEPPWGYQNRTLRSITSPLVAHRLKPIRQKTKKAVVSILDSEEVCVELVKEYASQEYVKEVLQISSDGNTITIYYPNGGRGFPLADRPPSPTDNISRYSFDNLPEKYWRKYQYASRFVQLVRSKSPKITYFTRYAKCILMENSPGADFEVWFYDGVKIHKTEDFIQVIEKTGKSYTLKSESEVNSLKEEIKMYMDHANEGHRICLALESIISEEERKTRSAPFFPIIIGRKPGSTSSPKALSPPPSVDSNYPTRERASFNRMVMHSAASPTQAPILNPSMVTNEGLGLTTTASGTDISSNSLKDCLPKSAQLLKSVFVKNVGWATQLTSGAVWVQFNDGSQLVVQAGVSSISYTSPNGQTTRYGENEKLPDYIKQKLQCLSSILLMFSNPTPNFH", "note": "Compare with care: the assays were run in different laboratories."}
{"SMILES": "COc1ccc2oc(-c3ccc4nc(N)oc4c3)c/c(=N\\c3ccccc3NC(=O)CCN)c2c1", "observed": "binding", "tested at": "1 µM", "measurement": "remaining binding", "value": "98%"}
{"SMILES": "C=CC(=O)N1CCC([C@@H]2CCNc3c(C(N)=O)c(-c4ccc(Oc5ccccc5)cc4)nn32)CC1", "observed": "enzyme activity", "mode": "inhibitor", "tested at": "1 µM", "measurement": "inhibition", "value": "1%"}
{"SMILES": "C#Cc1cc(-c2cc(Nc3nc(N[C@@H](C)c4ccc(F)cn4)ncc3Cl)n[nH]2)ccc1C=O", "observed": "enzyme activity", "mode": "inhibitor", "tested at": "0.2 µM", "measurement": "inhibition", "value": "80.7%"}
{"SMILES": "C1=C/COCc2cc(ccc2OCCN2CCCC2)Nc2nccc(n2)-c2cccc(c2)COC/1", "observed": "binding", "tested at": "0.1 µM", "measurement": "remaining binding", "value": "42%"}
{"SMILES": "N#Cc1ccc(NC(=O)Nc2ccccc2)cc1", "observed": "cell-free assay", "method": "competition with immobilised ligand", "tested at": "25 µM", "measurement": "remaining binding", "value": "61%"}
{"SMILES": "C[C@H]1CC[C@H](n2c3cnccc3c3cnc(Nc4ccc5c(n4)CCN(C(=O)CO)C5)nc32)CC1", "observed": "binding", "method": "competition with immobilised ligand", "tested at": "1 µM", "measurement": "remaining binding", "value": "18%"}
{"SMILES": "C=CC(=O)N1CCC[C@@H](n2nc(-c3ccc(Oc4ccccc4)cc3)c3c(N)ncnc32)C1", "observed": "enzyme activity", "mode": "inhibitor", "tested at": "1 µM", "measurement": "inhibition", "value": "5%"}
{"SMILES": "CCCCC(=O)Nc1ccc(-c2ccc3ncn(CCC)c(=O)c3c2)cn1", "observed": "binding", "method": "competition with immobilised ligand", "tested at": "0.5 µM", "measurement": "remaining binding", "value": "100%"}
{"SMILES": "Cc1ccc(NC(=O)c2ccnc(C(F)(F)F)c2)cc1-c1cc(OCCO)nc(N2CCOCC2)c1", "observed": "binding", "method": "competition with immobilised ligand", "tested at": "1 µM", "measurement": "remaining binding", "value": "75%"}
